ChEMBL document CHEMBL1142303, “Imidazo[2,1-b]thiazole system: a scaffold endowing dihydropyridines with selective cardiodepressant activity” (J Med Chem, 2008)
Calls of active or inactive are those of the source. No cut-off for these calls is given here.

Tests used:
Cavia porcellus [1] = species: Cavia porcellus; assay: Inotropic activity at L type calcium channel in guinea pig left atrium assessed as decrease in tension at 50 uM relative to control; assay type: tissue-based; parameters: scale not given: the % may be the effect or the level left; details: Cardiac atrium
Cavia porcellus [2] = species: Cavia porcellus; assay: Chronotropic activity at L type calcium channel in guinea pig right atrium assessed as decrease in spontaneous beating at 50 uM relative to control; assay type: tissue-based; parameters: scale not given: the % may be the effect or the level left; details: Cardiac atrium
[3] = Inotropic activity at L type calcium channel in guinea pig left atrium assessed as decrease in tension; assay type: tissue-based; details: Cavia porcellus, Cardiac atrium
In short: (§1)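 Guinea-pig atria: left atrium driven at 1 Hz for inotropy, spontaneously beating right atrium for chronotropy. Increasing cumulative doses, readout is percent decrease. EC50 (inotropic) and EC30 (chronotropic) by Litchfield–Wilcoxon probit analysis on log concentration–response curves, n = 6–7. Not calculated when the maximum effect was below 50%.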

Cavia porcellus [4] = species: Cavia porcellus; assay: Chronotropic activity at L type calcium channel in guinea pig right atrium assessed as decrease in spontaneous beating; assay type: tissue-based; details: Cardiac atrium; in short: as §1
Cavia porcellus [5] = species: Cavia porcellus; assay: Activity at L type calcium channel in K+ depolarized guinea pig aortic strip assessed as inhibition of calcium induced contraction at 100 uM; assay type: tissue-based; parameters: scale not given: the % may be the effect or the level left; details: Aorta
In short: (§2)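 Guinea-pig aortic strips depolarized with 80 mM K+. Drugs added cumulatively. Readout is percent inhibition of calcium-induced contraction, n = 5–6. Control versus treated values tested at each concentration by Student's t-test, P < 0.05.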

Cavia porcellus [6] = species: Cavia porcellus; assay: Inotropic activity at L type calcium channel in guinea pig left atrium assessed as decrease in tension at 100 uM relative to control; assay type: tissue-based; parameters: scale not given: the % may be the effect or the level left; details: Cardiac atrium
Cavia porcellus [7] = species: Cavia porcellus; assay: Chronotropic activity at L type calcium channel in guinea pig right atrium assessed as decrease in spontaneous beating at 100 uM relative to control; assay type: tissue-based; parameters: scale not given: the % may be the effect or the level left; details: Cardiac atrium
Cavia porcellus [8] = species: Cavia porcellus; assay: Chronotropic activity at L type calcium channel in guinea pig right atrium assessed as decrease in spontaneous beating at 5 uM relative to control; assay type: tissue-based; parameters: scale not given: the % may be the effect or the level left; details: Cardiac atrium
[9] = Activity at L type calcium channel in K+ depolarized guinea pig longitudinal smooth muscle assessed as inhibition of calcium induced contraction; parameters: species or system Cavia porcellus
Cavia porcellus [10] = species: Cavia porcellus; assay: Chronotropic activity at L type calcium channel in guinea pig right atrium assessed as decrease in spontaneous beating at 10 uM relative to control; assay type: tissue-based; parameters: scale not given: the % may be the effect or the level left; details: Cardiac atrium
Cavia porcellus [11] = species: Cavia porcellus; assay: Activity at L type calcium channel in K+ depolarized guinea pig longitudinal smooth muscle assessed as inhibition of calcium induced contraction at 10 uM; parameters: scale not given: the % may be the effect or the level left
Cavia porcellus [12] = species: Cavia porcellus; assay: Inotropic activity at L type calcium channel in guinea pig left atrium assessed as decrease in tension at 5 uM relative to control; assay type: tissue-based; parameters: scale not given: the % may be the effect or the level left; details: Cardiac atrium
Cavia porcellus [13] = species: Cavia porcellus; assay: Activity at L type calcium channel in K+ depolarized guinea pig aortic strip assessed as inhibition of calcium induced contraction at 10 uM; assay type: tissue-based; parameters: scale not given: the % may be the effect or the level left; details: Aorta; in short: as §2
Cavia porcellus [14] = species: Cavia porcellus; assay: Inotropic activity at L type calcium channel in guinea pig left atrium assessed as decrease in tension at 1 uM relative to control; assay type: tissue-based; parameters: scale not given: the % may be the effect or the level left; details: Cardiac atrium
Cavia porcellus [15] = species: Cavia porcellus; assay: Activity at L type calcium channel in K+ depolarized guinea pig aortic strip assessed as inhibition of calcium induced contraction at 50 uM; assay type: tissue-based; parameters: scale not given: the % may be the effect or the level left; details: Aorta; in short: as §2
Cavia porcellus [16] = species: Cavia porcellus; assay: Inotropic activity at L type calcium channel in guinea pig left atrium assessed as decrease in tension at 10 uM relative to control; assay type: tissue-based; parameters: scale not given: the % may be the effect or the level left; details: Cardiac atrium
Cavia porcellus [17] = species: Cavia porcellus; assay: Activity at L type calcium channel in K+ depolarized guinea pig longitudinal smooth muscle assessed as inhibition of calcium induced contraction at 100 uM; parameters: scale not given: the % may be the effect or the level left
Cavia porcellus [18] = species: Cavia porcellus; assay: Activity at L type calcium channel in K+ depolarized guinea pig longitudinal smooth muscle assessed as inhibition of calcium induced contraction at 1 uM; parameters: scale not given: the % may be the effect or the level left
HEK293 = assay: Displacement of (+)-[5-methyl-3H][…] from L type calcium channel Cav1.2b in rabbit expressed in HEK293 cells; assay type: cell-based; details: Oryctolagus cuniculus
In short: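 Intact HEK-293 cells transfected with rabbit Cav1.2a (α1C-a) or Cav1.2b (α1C-b) plasmid, labelled with (+)-[5-methyl-3H]PN200-110. Nonspecific binding about 10–20% of total. IC50 is mean ± S.E.M. of three independent experiments.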

[19] = Displacement of (+)-[5-methyl-3H][…] from L type calcium channel in guinea pig heart ventricles; parameters: species or system Cavia porcellus
In short: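 Guinea-pig ventricular membranes incubated with 0.5 nM (+)-[5-methyl-3H]PN200-110 and test compounds at 0.1–50 µM in a competitive radioligand assay. Ki and IC50 reported as mean ± S.E.M. Student's t-test, significance P < 0.001.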

SMILES | Activity (Cavia porcellus [1]) [%] | EC50 [3] [µM] | EC30 (Cavia porcellus [4]) [µM] | Activity (Cavia porcellus [5]) [%] | Activity (Cavia porcellus [10]) [%] | Activity (Cavia porcellus [15]) [%] | other results
COC(=O)C1=C(C)NC(C)=C(C(=O)OC)C1c1c(-c2cc(OC)c(OC)cc2[N+](=O)[O-])nc2sccn12 | 91 | 1.34 | 6.97 | 35 | – | – | Activity (Cavia porcellus [2]): 90%
COC(=O)C1=C(C)NC(C)=C(C(=O)OC)C1c1c(-c2cc(OC)ccc2OC)nc2sc(Cl)cn12 | – | 0.9 | 0.36 | 11 | – | – | Activity (Cavia porcellus [6]): 55%; Activity (Cavia porcellus [7]): 84%
COC(=O)C1=C(C)NC(C)=C(C(=O)OC)C1c1c(-c2ccccc2)nc2sc(C)c(C)n12 | – | 0.59 | 0.33 | 12 | – | – | Activity (Cavia porcellus [6]): 76%; Activity (Cavia porcellus [8]): 94%
COC(=O)C1=C(C)NC(C)=C(C(=O)OC)C1c1c(-c2cc(OC)ccc2OC)nc2sccn12 | 92 | 0.44 | – | 24 | 31 | – | IC50 [9]: 12.3 µM; Activity (Cavia porcellus [11]): 51%
COC(=O)C1=C(C)NC(C)=C(C(=O)OC)C1c1c(-c2ccc(OC)cc2OC)nc2sccn12 | 71 | 1.24 | 5.88 | 42 | 55 | – | –
COC(=O)C1=C(C)NC(C)=C(C(=O)OC)C1c1c(Cl)nc2sc(C)c(C)n12 | – | 0.081 | – | – | – | – | Activity (Cavia porcellus [12]): 73%; Activity (Cavia porcellus [8]): 29%; Activity (Cavia porcellus [13]): 29%
COC(=O)C1=C(C)NC(C)=C(C(=O)OC)C1c1c(-c2ccccc2C(F)(F)F)nc2sccn12 | – | 0.093 | – | 24 | 25 | – | Activity (Cavia porcellus [14]): 56%; IC50 [9]: 1.66 µM; Activity (Cavia porcellus [11]): 92%
COC(=O)C1=C(C)NC(C)=C(C(=O)OC)C1c1c(-c2ccccc2OC)nc2sccn12 | – | 1.97 | 1.99 | 28 | – | – | Activity (Cavia porcellus [6]): 54%; Activity (Cavia porcellus [7]): 95%
COC(=O)C1=C(C)NC(C)=C(C(=O)OC)C1c1c(-c2c(OC)ccc(OC)c2[N+](=O)[O-])nc2sc(Cl)cn12 | – | – | 11.2 | 32 | – | – | Activity (Cavia porcellus [14]): 42%; Activity (Cavia porcellus [7]): 64%
COC(=O)C1=C(C)NC(C)=C(C(=O)OC)C1c1c(C)nc2sc(Cl)cn12 | 63 | 0.13 | – | – | 30 | 24 | –
COC(=O)C1=C(C)NC(C)=C(C(=O)OC)C1c1c(-c2cc(OC)c([N+](=O)[O-])cc2OC)nc2sc(Cl)cn12 | – | 0.36 | 0.31 | – | – | – | Activity (Cavia porcellus [16]): 58%; Activity (Cavia porcellus [8]): 90%; Activity (Cavia porcellus [13]): 19%
COC(=O)C1=C(C)NC(C)=C(C(=O)OC)C1c1c(-c2c(OC)ccc(OC)c2[N+](=O)[O-])nc2sccn12 | – | 0.36 | – | 17 | – | – | Activity (Cavia porcellus [16]): 71%; Activity (Cavia porcellus [17]): 86%; IC50 [9]: 11 µM; Activity (Cavia porcellus [7]): 12%
COC(=O)C1=C(C)NC(C)=C(C(=O)OC)C1c1c(-c2ccc(OC)c(OC)c2)nc2sccn12 | – | 2.64 | 1.44 | – | – | 15 | Activity (Cavia porcellus [6]): 61%; Activity (Cavia porcellus [2]): 80%
COC(=O)C1=C(C)NC(C)=C(C(=O)OC)C1c1c(-c2c(OC)ccc(OC)c2[N+](=O)[O-])nc2sc(C)cn12 | – | 0.093 | – | 27 | – | – | Activity (Cavia porcellus [12]): 71%; Activity (Cavia porcellus [7]): 47%
COC(=O)C1=C(C)NC(C)=C(C(=O)OC)C1c1c(Cl)nc2scc(C)n12 | – | 0.103 | – | – | 39 | 47 | Activity (Cavia porcellus [14]): 79%
COC(=O)C1=C(C)NC(C)=C(C(=O)OC)C1c1c(-c2cc(OC)c([N+](=O)[O-])cc2OC)nc2sccn12 | – | 0.054 | 3.97 | – | 67 | 35 | Activity (Cavia porcellus [12]): 54%; IC50 [9]: 2.56 µM; Activity (Cavia porcellus [11]): 97%
COC(=O)C1=C(C)NC(C)=C(C(=O)OC)C1c1c(-c2ccccc2)nc2scc(C)n12 | – | 0.83 | 0.64 | – | – | 30 | Activity (Cavia porcellus [6]): 59%; Activity (Cavia porcellus [8]): 88%
CCCc1cn2c(C3C(C(=O)OC)=C(C)NC(C)=C3C(=O)OC)c(-c3c(OC)ccc(OC)c3[N+](=O)[O-])nc2s1 | 55 | 0.039 | – | 5 | – | – | Activity (Cavia porcellus [17]): 89%; IC50 [9]: 12.8 µM; Activity (Cavia porcellus [8]): 25%
COC(=O)C1=C(C)NC(C)=C(C(=O)OC)C1c1c(C(F)(F)F)nc2sc(C)cn12 | – | – | – | – | 36 | 28 | Activity (Cavia porcellus [14]): 46%
COC(=O)C1=C(C)NC(C)=C(C(=O)OC)C1c1c(-c2cc(OC)c([N+](=O)[O-])cc2OC)nc2sc(C)cn12 | – | 0.026 | 2.11 | 32 | 87 | – | Activity (Cavia porcellus [12]): 75%; Activity (Cavia porcellus [18]): 94%; IC50 [9]: 0.24 µM; Activity (HEK293): inactive; Log Ki [19]: < -5
COC(=O)C1=C(C)NC(C)=C(C(=O)OC)C1c1c(-c2cccc(C(F)(F)F)c2)nc2sccn12 | 89 | 0.31 | 1.9 | – | 78 | 27 | –
CCc1cn2c(C3C(C(=O)OC)=C(C)NC(C)=C3C(=O)OC)c(-c3cc(OC)ccc3OC)nc2s1 | 72 | 2.24 | 0.73 | – | 92 | 29 | –
COC(=O)C1=C(C)NC(C)=C(C(=O)OC)C1c1c(Cl)nc2sc(Cl)cn12 | 77 | 0.18 | – | – | 37 | 34 | –
COC(=O)C1=C(C)NC(C)=C(C(=O)OC)C1c1c(-c2cccc(OC(F)(F)F)c2)nc2sccn12 | 86 | 0.83 | 1.18 | 26 | – | – | Activity (Cavia porcellus [8]): 69%
COC(=O)C1=C(C)NC(C)=C(C(=O)OC)C1c1c(-c2cc(OC)ccc2OC)nc2sc(C)cn12 | 78 | 1.43 | 1.36 | 15 | 58 | – | –
COC(=O)C1=C(C)NC(C)=C(C(=O)OC)C1c1c(-c2cc(OC)c(OC)c(OC)c2)nc2sccn12 | – | – | – | 44 | – | – | Activity (Cavia porcellus [14]): 42%; Activity (Cavia porcellus [18]): 64%; IC50 [9]: 0.55 µM; Activity (Cavia porcellus [8]): 25%
COC(=O)C1=C(C)NC(C)=C(C(=O)OC)C1c1c(-c2ccccc2)nc2sc(Cl)cn12 | – | 1.96 | 2.14 | – | 87 | 22 | Activity (Cavia porcellus [6]): 58%
